Assay results published in ChEMBL document CHEMBL3526089, “Selective mechanism-based inactivation of CYP3A4 by CYP3cide (PF-04981517) and its utility as an in vitro tool for delineating the relative roles of CYP3A4 versus CYP3A5 in the metabolism of drugs” (Drug Metab Dispos, 2012).

How the values were obtained:
Assay type in all cases: ADME
Details in all cases: recombinant enzyme
[1] = biological target: T1, Cytochrome P450 3A5 (Homo sapiens, UniProt P20815); experiment: Drug metabolism assessed as human recombinant CYP3A5 in presence of human P450 oxidoreductase and b5-mediated compound formation at 10 uM by HPLC-MS analysis in presence of KCN
T1 sequence (P20815 whole entry): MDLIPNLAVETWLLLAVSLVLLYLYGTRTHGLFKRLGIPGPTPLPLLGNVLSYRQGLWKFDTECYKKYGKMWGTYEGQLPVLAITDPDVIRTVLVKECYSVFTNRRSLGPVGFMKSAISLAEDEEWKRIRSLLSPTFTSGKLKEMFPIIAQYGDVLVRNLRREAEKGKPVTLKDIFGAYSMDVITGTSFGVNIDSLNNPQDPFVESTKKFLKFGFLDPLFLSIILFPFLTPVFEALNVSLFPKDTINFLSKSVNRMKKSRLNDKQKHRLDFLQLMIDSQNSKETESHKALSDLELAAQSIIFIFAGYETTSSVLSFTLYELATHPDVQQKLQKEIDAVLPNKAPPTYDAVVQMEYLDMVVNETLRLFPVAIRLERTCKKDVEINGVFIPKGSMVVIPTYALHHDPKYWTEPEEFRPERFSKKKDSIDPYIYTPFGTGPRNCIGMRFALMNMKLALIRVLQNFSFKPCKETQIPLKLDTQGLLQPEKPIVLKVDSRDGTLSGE
Summary of the method: (§1)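 Recombinant CYP3A4 or CYP3A5 (50 pmol/ml final) added, without preincubation, to 10 µM CYP3cide with NADPH (final 1 mM) in 100 mM phosphate pH 7.4. Trapping incubations also held 200 µM KCN or 5 mM GSH (final). Incubated 1 h at 37°C, quenched with acetonitrile, dried, reconstituted. Metabolites analysed by LC/Orbitrap ESI-MS.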

[2] = biological target: T1, Cytochrome P450 3A5; experiment: Drug level assessed as human recombinant CYP3A5 in presence of human P450 oxidoreductase and b5-mediated drug metabolism treated with 10 uM of PF-04981517 by HPLC-MS analysis in presence of KCN and NADPH; summary of the method: as §1
[3] = biological target: T1, Cytochrome P450 3A5; experiment: Drug level assessed as human recombinant CYP3A5 in presence of human P450 oxidoreductase and b5-mediated drug metabolism treated with 10 uM of PF-04981517 by HPLC-MS analysis in presence of NADPH; summary of the method: as §1
[4] = biological target: T2, Cytochrome P450 3A4 (Homo sapiens, UniProt P08684); experiment: Drug level assessed as human recombinant CYP3A4 in presence of human P450 oxidoreductase and b5-mediated drug metabolism treated with 10 uM of PF-04981517 by HPLC-MS analysis in presence of KCN and NADPH; summary of the method: as §1
T2 sequence (P08684 whole entry): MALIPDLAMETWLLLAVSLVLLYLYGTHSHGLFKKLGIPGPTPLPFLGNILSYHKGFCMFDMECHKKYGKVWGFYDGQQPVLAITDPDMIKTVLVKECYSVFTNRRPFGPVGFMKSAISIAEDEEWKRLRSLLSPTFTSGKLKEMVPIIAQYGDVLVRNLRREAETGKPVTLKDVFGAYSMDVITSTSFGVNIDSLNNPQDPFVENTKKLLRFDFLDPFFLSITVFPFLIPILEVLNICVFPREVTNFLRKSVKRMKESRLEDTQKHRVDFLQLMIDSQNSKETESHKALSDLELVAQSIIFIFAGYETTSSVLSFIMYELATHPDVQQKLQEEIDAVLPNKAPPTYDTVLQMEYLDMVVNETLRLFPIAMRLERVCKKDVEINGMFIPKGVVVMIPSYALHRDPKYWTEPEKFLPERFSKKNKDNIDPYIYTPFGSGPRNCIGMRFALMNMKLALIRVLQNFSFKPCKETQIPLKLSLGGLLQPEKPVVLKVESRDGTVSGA

[5] = biological target: T2, Cytochrome P450 3A4; experiment: Drug level assessed as human recombinant CYP3A4 in presence of human P450 oxidoreductase and b5-mediated drug metabolism treated with 10 uM of PF-04981517 by HPLC-MS analysis in presence of NADPH; summary of the method: as §1

## Cc1ccc(-c2c(-c3nn(C)c4ncnc(N5CC[C@H](N)C5)c34)cnn2C)cc1
[1]
  Drug metabolism: metabolite_detected

## Cc1ccc(-c2c(-c3nn(C)c4ncnc(N5CC[C@H](N6CCCCC6=O)C5)c34)cnn2C)cc1
[1]
  Drug metabolism: metabolite_detected

## Cc1ccc(-c2c(-c3nn(C)c4ncnc(N5CC[C@H]([N+]6=CCCCC6)C5)c34)cnn2C)cc1
[2]
  Drug metabolism: metabolite_detected
[3]
  Drug metabolism: metabolite_detected
[4]
  Drug metabolism: metabolite_detected
[5]
  Drug metabolism: metabolite_detected

## Cc1ccc(-c2c(-c3nn(C)c4ncnc(N5CC[C@H](N6CCCCC6)C5)c34)cnn2CO)cc1
[2]
  Drug metabolism: metabolite_detected
[3]
  Drug metabolism: metabolite_detected
[4]
  Drug metabolism: metabolite_detected
[5]
  Drug metabolism: metabolite_detected
